Screening data (PubChem)
CHOP inhibitor – inhibitors of CHOP induction in ER stress response | CHO-K1 CHOP-promoter luciferase, tunicamycin-induced, 15-18 h | inhibition, % at 10 µM | 220,000 compounds, 3.8% hits;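 active = compounds that reduced the stress-induced luciferase reporter signal by more than about 70% of percent inhibition, limit read from the data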
T cruzi repl – blocks replication of Trypanosoma cruzi; T. cruzi beta-gal in NIH3T3, luminescence, 90 h; inhibition, % (no concentration beside the values); 300,000 compounds, 1.4% hits;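 active = mean inhibition across valid replicates above about 55%, limit read from the data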;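 note: signal also drops with host cell toxicity which is not excluded here; higher percent means less beta-gal luminescence so fewer parasites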
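Test system: β-gal T. cruzi (Tulahuen C4) inside NIH/3T3 cells / Quantity: 5,000 cells/well / Measured by: luminescence from GalScreen with 0.05% NP40, read after 60 min / Medium: DMEM plus 2% FBS / Measure: parasite load inhibition, % / Reagent: Tulahuen C4 trypomastigotes, 5000/well / Schedule: co-culture of at least 90 h after 3 h attachment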
Dynein cargo inh – dynein cargo transport inhibition; AID 1381; 3617.4 mouse cells, GR-EGFP nuclear translocation imaging; test concentration mostly 20 µM; stimulated with dexamethasone, 1 µM; active compounds read low; z-score, hits read low; 220,000 compounds, 0.47% hits;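 active = plate z-score of nuclear minus cytoplasmic receptor signal below a set negative limit, without overly bright fluorescence or cell loss, cut at about -3.5 in these data, passing the limit was not always enough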;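 note: z-score of nuclear minus cytoplasmic ring GR-EGFP intensity difference per well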
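Buffer or medium: tetracycline-free induction medium containing charcoal-stripped FBS / Reagent: dexamethasone agonist, 1.0 µM final, for 30 min / Technique: automated 10x imaging of fixed Hoechst-stained cells / Times: induction 48 h, compound 1 h, agonist 30 min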
UPR CHOP act – apoptotic UPR (CHOP) activation; AID 449763; activation, % at 10 µM; 330,000 compounds, 0.34% hits; CHO-CHOP luciferase reporter, luminescence; percent of tunicamycin response over DMSO baseline;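 active = at 10 µM dose, activation of 40% or more, normalized to positive control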
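Evaluation: % reporter activation, DMSO baseline versus tunicamycin full activation; System: CHO-CHOP luciferase reporter cell line; Input: 500 cells/well; Incubation: 6 h compound treatment, 37 °C; Measured by: Steady-Glo luciferase luminescence; Dosing: one dose, 10 µM in 0.5% DMSO; Buffer or medium: F12 medium, 10% FBS; Benchmarks: positive tunicamycin 10 µg/mL, negative DMSO alone.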
UPR XBP1 act – activators of adaptive arm of unfolded protein response (XBP1). CHO-XBP1 luciferase reporter, IRE1-XBP1 UPR activation, luminescence; percent of tunicamycin response, DMSO as zero. activation, % at 20 µM. 330,000 compounds, 0.33% hits. AID 463104;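 active = versus positive control, 20 µM dose yields 30% or more activation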
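Assay system: CHO-XBP1 luciferase reporter cells; Schedule: 6 h treatment, 37 °C; Detection: glow luminescence from Steady-Glo reagent; Benchmarks: high control tunicamycin 10 µg/mL final, low control DMSO vehicle only.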
L major viab – Leishmania major promastigote growth inhibition; 200,000 compounds, 9% hits; Leishmania major promastigotes, resazurin fluorescence viability; inhibition, % at 10 µM; in the data active = inhibition above about 50%;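 note: promastigotes grown with compound for 44 hours at 28 °C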
Each line names hits and unclear results; the compound was inactive in the other large screens. This is one part of a sample in which hits are shown more often than they occur.

CCOC(=O)c1c(NC(=O)CN2CCCc3ccccc32)sc(C(C)=O)c1C	CHOP inhibitor 93
COc1ccc(N=C2NC(=O)/C(=C/C=C/c3ccccc3)S2)cc1	CHOP inhibitor 77 (no result: L major viab)
O=C(N/N=C/c1ccc(OC(F)F)cc1OC(F)F)c1ccc(Br)cc1	none
Cc1ccc(C2(C)NC(=O)N(CC(=O)Nc3ccccc3C(=O)NC3CCCC3)C2=O)cc1 (configuration not stated)	none (no result: CHOP inhibitor, Dynein cargo inh, L major viab)
CCOc1ccc(-c2noc(CCC(=O)O)n2)cc1	CHOP inhibitor 84.7
CC(Sc1nnc(C2CC2)n1-c1ccccc1)C(=O)N1CCCC1 (configuration not stated)	none (no result: CHOP inhibitor, T cruzi repl, Dynein cargo inh, L major viab)
CC(NC(=O)c1ccc(S(=O)(=O)NCc2ccco2)cc1)c1ccc(F)cc1 (configuration not stated)	none (no result: CHOP inhibitor, T cruzi repl, Dynein cargo inh, L major viab)
N#CC(Nc1ccccc1)c1ccccc1OCc1ccccc1 (configuration not stated)	CHOP inhibitor 89
CCC1CCCCN1CCCNC(=O)Cn1ncn2nc(-c3ccc(OC)cc3)cc2c1=O (configuration not stated)	none (no result: CHOP inhibitor, Dynein cargo inh, L major viab)
O=C(CCl)N=c1sccn1Cc1ccccc1Cl	T cruzi repl 61 (no result: L major viab)
COc1cc(CNC2CCCCCCC2)c(Br)cc1OCCO	none (no result: CHOP inhibitor, Dynein cargo inh, L major viab)
Cc1[nH][nH]c(=O)c1C(c1c(C)[nH][nH]c1=O)c1cn(Cc2ccc(Cl)c(Cl)c2)c2ccccc12	L major viab 99 (no result: UPR CHOP act, UPR XBP1 act)
COC(=O)[C@H]1[C@H]2C[C@@H]3c4[nH]c5cc(OC)ccc5c4CCN3C[C@H]2C[C@@H](OC(=O)c2ccc(N)cc2)[C@@H]1OC	T cruzi repl 57.9 (no result: L major viab)
CCOC(=O)c1c(NC(=O)CSc2n[nH]c(CNc3ccccc3)n2)sc(C)c1C	CHOP inhibitor 91
CN1CCc2c(sc3c2C(=O)NC(c2ccco2)N3)C1 (configuration not stated)	none
COc1cc(F)c(S(=O)(=O)N2CCOc3ccccc32)cc1OC	none (no result: CHOP inhibitor, Dynein cargo inh, L major viab)
COc1ccc(/C=C2\SC(=O)N(CCC(=O)Nc3ccccc3)C2=O)cc1OC	L major viab 53
Cc1ccc(NC(=O)C2CCCN(S(=O)(=O)c3c(C)noc3C)C2)c(Br)c1 (configuration not stated)	none (no result: CHOP inhibitor, Dynein cargo inh, L major viab)
CCN(CC)S(=O)(=O)c1ccc(OC)c(NC(=S)Nc2ccc(C)c(C)c2)c1	L major viab 61.7
CCC(=NCCc1c(C)[nH]c2ccccc12)C1=C(O)CC(c2ccccc2)CC1=O (configuration not stated)	L major viab 96
C/C(Cn1cnc([N+](=O)[O-])n1)=N\NC(=O)c1ccccc1	none
CCOC(=O)C1CCN(CC(O)COc2ccc(C(=O)CC)cc2)CC1 (configuration not stated)	L major viab 93.7
Cc1ccccc1CSc1nc2n(n1)C(c1cccs1)C1=C(CCCC1=O)N2 (configuration not stated)	CHOP inhibitor 78, L major viab 58
CCOC(=O)C1(CCOc2ccccc2)CCN(Cc2ccc(OC)c(O)c2)CC1	none (no result: CHOP inhibitor, Dynein cargo inh, L major viab)
Cc1ccc(NC(=O)Cn2cnc3c(NCc4ccccc4)ncnc32)cc1C	none (no result: CHOP inhibitor, T cruzi repl, Dynein cargo inh, L major viab)
NC(=O)C1CCN(CC(=O)Nc2ccccc2Sc2ccccc2)CC1	none
C(=N\c1nc2ccccc2n1CCN1CCCCC1)/c1cccs1	L major viab 53.2
Fc1ccc2[nH]c3c(N4CCN(C5CCCCC5)CC4)ncnc3c2c1	L major viab 85
O=c1[nH]c(SCCOc2ccccc2)nc2ccccc12	CHOP inhibitor 76.8
COc1ccc(-c2ccc(SCC(=O)c3cccs3)nn2)cc1OC	none
O=C(CN1CCCc2ccccc21)N/N=C/c1ccc(O)cc1O	L major viab 98
O=C(C1CCN(CC2CC=CCC2)CC1)N(CCc1ccccc1)Cc1ccccc1 (configuration not stated)	none
Cc1ccccc1S(=O)Cc1ccc(C(=O)NCCN2CCOCC2)o1 (configuration not stated)	none (no result: CHOP inhibitor, Dynein cargo inh, L major viab)
CC(=O)NCCn1c(SCc2cc(F)ccc2F)nc2ccccc2c1=O	T cruzi repl 68.2
COc1ccccc1CN1CC(C(=O)N(C)Cc2[nH]c3ccccc3c2C)CCC1=O (configuration not stated)	none (no result: CHOP inhibitor, Dynein cargo inh, L major viab)
CC1CCCCN1C(=O)COC(=O)/C=C/c1ccc2ccccc2n1 (configuration not stated)	none
CCOc1ccc(S(=O)(=O)N2CCN(C(=O)c3cc(C4CC4)nn3-c3ccccc3)CC2)cc1	none (no result: CHOP inhibitor, T cruzi repl, Dynein cargo inh, L major viab)
Cc1ccc(N=C2NC(=O)S/C2=C\c2ccco2)cc1	CHOP inhibitor 99.8
CCCN1CCN(C(=O)C2CCN(S(=O)(=O)c3c(C)noc3/C=C/c3ccc(C)cc3)CC2)CC1	none (no result: CHOP inhibitor, Dynein cargo inh, L major viab)
CN1CCN(C(=S)Nc2ccc(Cl)c(Cl)c2)CC1	L major viab 67
CN1CCN(c2nc3c(c(=O)[nH]c(=O)n3C)n2Cc2ccc(Cl)cc2)CC1	none (no result: CHOP inhibitor, Dynein cargo inh, L major viab)
Cn1c(=O)oc2cc(S(=O)(=O)NC3CCN(Cc4ccccc4)CC3)ccc21	L major viab 50
CN1CCN(C(=O)c2ccccc2NC(=O)c2cccc(Cl)c2)CC1	none (no result: CHOP inhibitor, Dynein cargo inh, L major viab)
CCc1ccc(NS(=O)(=O)c2c(C(=O)N3CCOCC3)c(C)n(C)c2C)cc1	none (no result: CHOP inhibitor, Dynein cargo inh, L major viab)
COC(=O)c1cc(C(=O)N2CCN(c3cccc(Cl)c3)CC2)cc([N+](=O)[O-])c1	L major viab 50
CCCN(CC(=O)Nc1cc(Cl)ccc1Cl)C(=O)CN1C(=O)C2CCCCC2C1=O (configuration not stated)	none (no result: CHOP inhibitor, Dynein cargo inh, L major viab)
CCOCCn1c(CN(Cc2ccccc2)Cc2ccccc2)nc2c1c(=O)n(C)c(=O)n2C	CHOP inhibitor 80
O=C(O)CC1S/C(=N/N=C/c2ccc(-c3ccc(Cl)cc3[N+](=O)[O-])o2)NC1=O (configuration not stated)	L major viab 99
Cc1ccc(Cn2cc(CCC(=O)O)c3ccccc32)cc1	none (no result: CHOP inhibitor, Dynein cargo inh, L major viab)
CC1=C(C(=O)Nc2nc3ccccc3s2)C(c2ccco2)C(C#N)=C(SCC(=O)NC2CCCCC2)N1 (configuration not stated)	L major viab 73
CCCC(O)(CCN1CCCCC1)c1ccc(OCC)cc1 (configuration not stated)	L major viab 77.5
CN1CCC(N(C)S(=O)(=O)c2ccc(NC(=O)COc3ccc(Cl)cc3)cc2)CC1	none (no result: CHOP inhibitor, T cruzi repl, Dynein cargo inh, L major viab)
Cc1cc(C)c(CN2CCN(C(=O)Cn3cnc4c(OCc5ccccc5)ncnc43)CC2)c(C)c1	none (no result: CHOP inhibitor, T cruzi repl, Dynein cargo inh, L major viab)
O=C(Nc1ccc([N+](=O)[O-])cc1)C(=O)Nc1cccc(C(=O)O)c1	CHOP inhibitor 102 (no result: L major viab)
COc1ccc(C(=O)NC(=S)Nc2ccccc2F)cc1	L major viab 64
